In brackets after ≈: the same amount, converted by molar mass.
What was measured:
Type in all cases: functional
Enterobacter cloacae [1] = experiment: Antimicrobial activity against Enterobacter cloacae isolate 1 containing PFGE genetic clone A expressing qnrB2 and beta-lactamase KPC-2 and SHV-12 gene by Etest
Enterobacter cloacae [2] = experiment: Antimicrobial activity against Enterobacter cloacae isolate 18 containing PFGE genetic clone A expressing qnrB2 and beta-lactamase KPC-2 and SHV-12 gene by Etest
Enterobacter cloacae [3] = experiment: Antimicrobial activity against Enterobacter cloacae isolate 140 containing PFGE genetic clone A expressing beta-lactamase KPC-2 and SHV-12 gene by Etest
Enterobacter cloacae [4] = experiment: Antimicrobial activity against Enterobacter cloacae isolate 151 containing PFGE genetic clone A expressing qnrB2 and beta-lactamase KPC-2 gene by Etest
Enterobacter cloacae [5] = experiment: Antimicrobial activity against Enterobacter cloacae isolate 185 containing PFGE genetic clone A expressing qnrB2 aac(6')-Ib-cr and beta-lactamase KPC-2 and SHV-12 gene by Etest
Enterobacter cloacae [6] = experiment: Antimicrobial activity against Enterobacter cloacae isolate 293 containing PFGE genetic clone A expressing qnrB2 and beta-lactamase KPC-2 and SHV-12 gene by Etest
Enterobacter cloacae [7] = experiment: Antimicrobial activity against Enterobacter cloacae isolate 533 containing PFGE genetic clone A expressing qnrB2 and beta-lactamase KPC-2 and SHV-12 gene by Etest
Enterobacter cloacae [8] = experiment: Antimicrobial activity against Enterobacter cloacae isolate 622 containing PFGE genetic clone A expressing qnrB2 and beta-lactamase KPC-2 and SHV-12 gene by Etest
Enterobacter cloacae [9] = experiment: Antimicrobial activity against Enterobacter cloacae isolate 625 containing PFGE genetic clone A expressing qnrB2 and beta-lactamase KPC-2 and SHV-12 gene by Etest
Enterobacter cloacae [10] = experiment: Antimicrobial activity against Enterobacter cloacae isolate 656 containing PFGE genetic clone A expressing beta-lactamase KPC-2 and SHV-12 gene by Etest
Enterobacter cloacae [11] = experiment: Antimicrobial activity against Enterobacter cloacae isolate 649 containing PFGE genetic clone B expressing qnrB2 and beta-lactamase KPC-2 and SHV-12 gene by Etest
Enterobacter cloacae [12] = experiment: Antimicrobial activity against Enterobacter cloacae isolate 658 containing PFGE genetic clone B expressing qnrB2 and beta-lactamase KPC-2 and SHV-12 gene by Etest
Enterobacter cloacae [13] = experiment: Antimicrobial activity against Enterobacter cloacae isolate 781 containing PFGE genetic clone B expressing qnrB2 and beta-lactamase KPC-2 and SHV-12 gene by Etest
Enterobacter cloacae [14] = experiment: Antimicrobial activity against Enterobacter cloacae isolate 837 containing PFGE genetic clone B expressing qnrB2 and beta-lactamase KPC-2 and SHV-12 gene by Etest
Enterobacter cloacae [15] = experiment: Antimicrobial activity against Enterobacter cloacae isolate 4469 containing PFGE genetic clone C expressing qnrB2 and beta-lactamase KPC-2 and SHV-12 gene by Etest
Escherichia coli [16] = experiment: Antimicrobial activity against Escherichia coli T-622 harboring expressing qnrB2 and beta-lactamase KPC-2 and SHV-12 gene by Etest
How it was run: (§1)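 MIC read by Etest. Strains are E. coli GeneHogs (recA1) transformants. Plasmid DNA from clinical E. cloacae isolates was introduced by electroporation. Transformants were selected on LB agar with 100 μg/ml ampicillin, then PCR-screened for blaKPC, blaSHV and qnr genes.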

Escherichia coli [17] = experiment: Antimicrobial activity against Escherichia coli T-625 harboring expressing qnrB2 and beta-lactamase KPC-2 and SHV-12 gene by Etest; how it was run: as §1
Escherichia coli [18] = experiment: Antimicrobial activity against Escherichia coli T-781 harboring expressing qnrB2 and beta-lactamase KPC-2 and SHV-12 gene by Etest; how it was run: as §1
Escherichia coli [19] = experiment: Antimicrobial activity against Escherichia coli GeneHogs by Etest
How it was run: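 MIC read by Etest on the plasmid-free electroporation recipient, E. coli GeneHogs (recA1 mutant).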

| Compound | MIC (Enterobacter cloacae [1]) [µg/mL] | MIC (Enterobacter cloacae [2]) [µg/mL] | MIC (Enterobacter cloacae [3]) [µg/mL] | MIC (Enterobacter cloacae [4]) [µg/mL] | MIC (Enterobacter cloacae [5]) [µg/mL] | MIC (Enterobacter cloacae [6]) [µg/mL] | MIC (Enterobacter cloacae [7]) [µg/mL] | MIC (Enterobacter cloacae [8]) [µg/mL] | MIC (Enterobacter cloacae [9]) [µg/mL] | MIC (Enterobacter cloacae [10]) [µg/mL] | MIC (Enterobacter cloacae [11]) [µg/mL] | MIC (Enterobacter cloacae [12]) [µg/mL] | MIC (Enterobacter cloacae [13]) [µg/mL] | MIC (Enterobacter cloacae [14]) [µg/mL] | MIC (Enterobacter cloacae [15]) [µg/mL] | MIC (Escherichia coli [16]) [µg/mL] | MIC (Escherichia coli [17]) [µg/mL] | MIC (Escherichia coli [18]) [µg/mL] | MIC (Escherichia coli [19]) [µg/mL] |
| --- | --- | --- | --- | --- | --- | --- | --- | --- | --- | --- | --- | --- | --- | --- | --- | --- | --- | --- | --- |
| C[C@@H](O)[C@H]1C(=O)N2C(C(=O)O)=C(S[C@@H]3CN[C@H](C(=O)Nc4cccc(C(=O)O)c4)C3)[C@H](C)[C@H]12 | 32 (≈ 67.3 µM) | 4 (≈ 8.41 µM) | > 32 | > 32 | 4 (≈ 8.41 µM) | > 32 | 24 (≈ 50.5 µM) | 32 (≈ 67.3 µM) | 24 (≈ 50.5 µM) | 16 (≈ 33.6 µM) | 16 (≈ 33.6 µM) | 12 (≈ 25.2 µM) | > 32 | 8 (≈ 16.8 µM) | > 32 | 8 (≈ 16.8 µM) | 8 (≈ 16.8 µM) | 12 (≈ 25.2 µM) | 0.012 (≈ 0.0252 µM) |
| NCC[C@H](O)C(=O)N[C@@H]1C[C@H](N)[C@@H](O[C@H]2O[C@H](CN)[C@@H](O)[C@H](O)[C@H]2O)[C@H](O)[C@H]1O[C@H]1O[C@H](CO)[C@@H](O)[C@H](N)[C@H]1O [AMIKACIN] | ≤ 2 | ≤ 2 | ≤ 2 | ≤ 2 | ≤ 2 | 16 (≈ 27.3 µM) | ≤ 2 | ≤ 2 | ≤ 2 | ≤ 2 | ≤ 2 | ≤ 2 | ≤ 2 | 32 (≈ 54.6 µM) | ≤ 2 | ≤ 2 | ≤ 2 | ≤ 2 | ≤ 2 |
| C[C@H]1[C@H](NC(=O)/C(=N\OC(C)(C)C(=O)O)c2csc(N)n2)C(=O)N1S(=O)(=O)O [AZTREONAM] | – | – | – | – | – | – | – | – | – | – | – | – | – | – | – | ≥ 64 | ≥ 64 | 32 (≈ 73.5 µM) | ≤ 1 |
| CC(C)(O/N=C(\C(=O)N[C@@H]1C(=O)N2C(C(=O)[O-])=C(C[n+]3ccccc3)CS[C@H]12)c1csc(N)n1)C(=O)O [CEFTAZIDIME] | ≥ 64 | ≥ 64 | ≥ 64 | 16 (≈ 29.3 µM) | ≥ 64 | ≥ 64 | ≥ 64 | ≥ 64 | ≥ 64 | ≥ 64 | ≥ 64 | ≥ 64 | ≥ 64 | ≥ 64 | ≥ 64 | 32 (≈ 58.5 µM) | 32 (≈ 58.5 µM) | 32 (≈ 58.5 µM) | ≤ 1 |
| C[C@@H](O)[C@H]1C(=O)N2C(C(=O)O)=C(SCCNC=N)C[C@H]12 [IMIPENEM ANHYDROUS] | 16 (≈ 53.4 µM) | 8 (≈ 26.7 µM) | > 32 | 12 (≈ 40.1 µM) | 8 (≈ 26.7 µM) | > 32 | 4 (≈ 13.4 µM) | 24 (≈ 80.2 µM) | 16 (≈ 53.4 µM) | 32 (≈ 107 µM) | 32 (≈ 107 µM) | > 32 | > 32 | 6 (≈ 20 µM) | 24 (≈ 80.2 µM) | 4 (≈ 13.4 µM) | 8 (≈ 26.7 µM) | 3 (≈ 10 µM) | 0.125 (≈ 0.418 µM) |
| C[C@H]1COc2c(N3CCN(C)CC3)c(F)cc3c(=O)c(C(=O)O)cn1c23.C[C@H]1COc2c(N3CCN(C)CC3)c(F)cc3c(=O)c(C(=O)O)cn1c23.O [LEVOFLOXACIN] | 0.38 | 0.5 | 0.094 | 0.5 | 0.5 | 0.75 | 0.38 | 0.5 | 0.5 | 0.5 | 0.75 | 1 | 0.5 | 0.75 | 0.5 | 0.023 | 0.094 | 0.047 | – |
| C[C@@H](O)[C@H]1C(=O)N2C(C(=O)O)=C(S[C@@H]3CN[C@H](C(=O)N(C)C)C3)[C@H](C)[C@H]12 [MEROPENEM] | 2 (≈ 5.22 µM) | > 32 | 4 (≈ 10.4 µM) | > 32 | 24 (≈ 62.6 µM) | 8 (≈ 20.9 µM) | 2 (≈ 5.22 µM) | 8 (≈ 20.9 µM) | 6 (≈ 15.6 µM) | 6 (≈ 15.6 µM) | 4 (≈ 10.4 µM) | 24 (≈ 62.6 µM) | > 32 | 6 (≈ 15.6 µM) | 8 (≈ 20.9 µM) | 3 (≈ 7.82 µM) | 3 (≈ 7.82 µM) | 2 (≈ 5.22 µM) | 0.016 (≈ 0.0417 µM) |
| CCn1cc(C(=O)O)c(=O)c2ccc(C)nc21 [NALIDIXIC ACID] | 16 (≈ 68.9 µM) | 16 (≈ 68.9 µM) | 4 (≈ 17.2 µM) | 16 (≈ 68.9 µM) | 16 (≈ 68.9 µM) | 16 (≈ 68.9 µM) | 16 (≈ 68.9 µM) | 16 (≈ 68.9 µM) | 16 (≈ 68.9 µM) | 16 (≈ 68.9 µM) | 16 (≈ 68.9 µM) | 16 (≈ 68.9 µM) | 16 (≈ 68.9 µM) | 16 (≈ 68.9 µM) | 16 (≈ 68.9 µM) | 2 (≈ 8.61 µM) | 4 (≈ 17.2 µM) | 2 (≈ 8.61 µM) | 2 (≈ 8.61 µM) |
| GENTAMICIN | > 16 | > 16 | > 16 | > 16 | > 16 | > 16 | > 16 | > 16 | > 16 | > 16 | > 16 | > 16 | > 16 | > 16 | > 16 | > 16 | > 16 | > 16 | < 1 |
